Experimental data taken from PMC5470083 (Molecular imaging, 2016).
Like-named read-outs stand apart in the source and are kept apart here. Marks after values point to notes of the source that are not given here.

Key:
[1] = molecular target: Aβ fibrils; settings: read-out: Ki for Aβ fibrils; reported values; ref [3],[13]; cited from earlier work
[2] = molecular target: T1, tau (NFTs) (Homo sapiens, UniProt P10636); assay type: binding; settings: 1 µmol/L compound, human AD slices, n = 3
Target sequence in this assay (P10636 623-708 limits assumed): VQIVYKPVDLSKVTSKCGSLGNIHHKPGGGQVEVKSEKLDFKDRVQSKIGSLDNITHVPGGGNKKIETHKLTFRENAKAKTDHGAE

[3] = Perfused brain radiometabolite analysis; assay type: in vivo, mouse; settings: normal mice
[4] = molecular target: amyloid plaques (Homo sapiens, UniProt P05067); assay type: binding
[5] = Plasma radiometabolite analysis; assay type: in vivo, mouse; settings: normal mice
Procedure, shortened: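 NMRI mice under isoflurane (2.5% in O2) received about 3.7 MBq of 18F-labelled tracer via a lateral tail vein. They were decapitated at 2, 10, 30 or 60 min PI (n = 3/time point). EDTA blood was kept on ice and spun at 2330 ×g for 10 min. Plasma (0.5 mL) was spiked with 10 µg authentic unlabelled compound and run on C18 HPLC. Fractions were γ-counted for % intact tracer, reported as mean ± SD.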

[6] = molecular target: NFTs; settings: autoradiography on human AD brain tissue sections; ref [8],[11]; cited from earlier work
[7] = molecular target: Aβ (Homo sapiens, UniProt P05067); test: In vitro autoradiography binding inhibition of [11C]PiB on human AD brain slices
[8] = molecular target: PHF tau (Homo sapiens, UniProt P10636); assay type: binding
[9] = molecular target: T1, tau (NFTs); assay type: binding
Target sequence in this assay (P10636 623-695 limits assumed): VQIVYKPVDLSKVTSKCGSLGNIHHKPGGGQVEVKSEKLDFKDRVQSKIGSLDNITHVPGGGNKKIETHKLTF

[10] = Biodistribution in normal NMRI mice; assay type: in vivo, mouse; settings: for %ID/g Blood / %ID/g Bone / %ID/g Brain / %ID/g Cerebellum / %ID/g Cerebrum / %ID/g Heart / %ID/g Kidneys / %ID/g Liver / %ID/g Lungs / %ID/g Muscle / %ID/g Pancreas / %ID/g Spleen: iv
Procedure, shortened: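 Healthy male NMRI mice (30-40 g) under 2.5% isoflurane in O2 received about 0.9 MBq of 18F-labelled tracer by tail vein. They were decapitated at 2, 10, 30 and 60 min PI (n = 4/time point). Blood and organs were weighed and γ-counted. Blood, bone and muscle were taken as 7%, 12% and 40% of body mass. Blood clearance was calculated as the 2 min to 60 min activity ratio.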

[11] = read-out: % Block ± SD of tracer binding

Chain of Aβ (P05067 672-711 limits assumed): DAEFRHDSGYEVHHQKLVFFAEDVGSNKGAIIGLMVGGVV
Chain of PHF tau (P10636 623-695 limits assumed): as the sequence (P10636 623-695 limits assumed) above
Chain of amyloid plaques (P05067 672-711 limits assumed): as the sequence (P05067 672-711 limits assumed) above

Compound: CNc1ccc(-c2ccc3ccccc3n2)cc1 [BF-158, N-Methyl-4-(quinolin-2-yl)benzenamine]
- Ki [1]: > 5000 nM
- % Block ± SD of tracer binding ([2]; tracer 40 nmol/L [18F]T808): 93 ± 0.0%

Compound: FCCC1CCN(c2ccn3c(n2)nc2ccccc23)CC1 [T808, 2-[4-(2-fluoroethyl)piperidin-1-yl]pyrimido[1,2-a]benzimidazole]
- Mean % ± SD of intact tracer, perfused brain ([3]; 10 min after injection, n = 3): 88 ± 2%
- Mean % ± SD of intact tracer, perfused brain ([3]; 10 min after injection, n = 3, listed as [^18F]T808): 88%
- Mean % ± SD of intact tracer, perfused brain ([3]; 60 min after injection, n = 3): 34 ± 10%
- Mean % ± SD of intact tracer, perfused brain ([3]; 60 min after injection, n = 3, listed as [^18F]T808): 34%
- Ki [4]: > 4400 nM
- Mean % ± SD of intact tracer, plasma ([5]; 2 min after injection, n = 3): 65 ± 8%
- Mean % ± SD of intact tracer, plasma ([5]; 2 min after injection, n = 3, listed as [^18F]T808): 65%
- Mean % ± SD of intact tracer, plasma ([5]; 10 min after injection, n = 3): 34 ± 3%
- Mean % ± SD of intact tracer, plasma ([5]; 30 min after injection, n = 3): 29 ± 3%
- Mean % ± SD of intact tracer, plasma ([5]; 30 min after injection, n = 3, listed as [^18F]T808): 29%
- Mean % ± SD of intact tracer, plasma ([5]; 60 min after injection, n = 3): 26 ± 12%
- Kd [6]: 22 nM
- fold higher binding affinity for NFTs over Aβ [6]: 27 fold
- % Block ± SD of tracer binding ([7]; 1 µmol/L compound, tracer 66 nmol/L [11C]PiB, human AD slices, n = 3): 17 ± 0.0%
- inhibition at 1 µM [7, 11]: 17%
- inhibition at 1 µM ([7]; read-out: Inhibition of [11C]PiB binding, summary statements): < 17%
- Ki [8]: 9.4 nM
- % Block ± SD of tracer binding ([9]; 1 µmol/L compound, tracer 28 nmol/L [18F]T807, human AD slices, n = 3): 90 ± 10^b %
- inhibition at 1 µM [9, 11]: 90%
- %ID/g Blood ([10]; blood, 2 min PI): 1.8 ± 0.1 %ID/g
- 2/60 min activity ratio Blood (clearance from blood) ([10]; blood, 2 min to 60 min activity ratio): 2.7
- %ID/g Blood ([10]; blood, 10 min PI): 2.0 ± 0.2 %ID/g
- %ID/g Blood ([10]; blood, 30 min PI): 1.5 ± 0.1 %ID/g
- %ID/g Blood ([10]; blood, 60 min PI): 0.7 ± 0.1 %ID/g
- %ID/g Bone ([10]; 2 min PI): 2.6 ± 0.6 %ID/g
- %ID/g Bone ([10]; 10 min PI): 4.2 ± 0.6 %ID/g
- %ID/g Bone ([10]; 60 min PI): 9.2 ± 6.1 %ID/g
- %ID/g Brain ([10]; brain, 2 min PI): 4.9 ± 0.5 %ID/g
- 2/60 min activity ratio Brain ([10]; brain, 2 min to 60 min activity ratio): 18.2
- %ID/g Brain ([10]; brain, 10 min PI): 0.9 ± 0.3 %ID/g
- %ID/g Brain ([10]; brain, 30 min PI): 0.4 ± 0.0 %ID/g
- %ID/g Brain ([10]; brain, 60 min PI): 0.3 ± 0.0 %ID/g
- %ID/g Cerebellum ([10]; 2 min PI): 5.2 ± 0.5 %ID/g
- %ID/g Cerebellum ([10]; 10 min PI): 1.0 ± 0.6 %ID/g
- %ID/g Cerebellum ([10]; 30 min PI): 0.6 ± 0.1 %ID/g
- %ID/g Cerebellum ([10]; 60 min PI): 0.5 ± 0.2 %ID/g
- %ID/g Cerebrum ([10]; 2 min PI): 4.9 ± 0.5 %ID/g
- %ID/g Cerebrum ([10]; 10 min PI): 1.0 ± 0.1 %ID/g
- %ID/g Cerebrum ([10]; 30 min PI): 0.4 ± 0.0 %ID/g
- %ID/g Cerebrum ([10]; 60 min PI): 0.2 ± 0.0 %ID/g
- %ID/g Heart ([10]; 2 min PI): 3.2 ± 0.4 %ID/g
- %ID/g Heart ([10]; 10 min PI): 2.3 ± 0.3 %ID/g
- %ID/g Heart ([10]; 30 min PI): 1.7 ± 0.0 %ID/g
- %ID/g Heart ([10]; 60 min PI): 0.8 ± 0.1 %ID/g
- %ID/g Kidneys ([10]; 2 min PI): 26.3 ± 1.7 %ID/g
- %ID/g Kidneys ([10]; 10 min PI): 12.7 ± 1.7 %ID/g
- %ID/g Kidneys ([10]; 30 min PI): 9.2 ± 2.3 %ID/g
- %ID/g Kidneys ([10]; 60 min PI): 3.6 ± 1.7 %ID/g
- %ID/g Liver ([10]; 2 min PI): 11.8 ± 2.4 %ID/g
- %ID/g Liver ([10]; 10 min PI): 15.1 ± 1.6 %ID/g
- %ID/g Liver ([10]; 30 min PI): 8.3 ± 1.2 %ID/g
- %ID/g Liver ([10]; 60 min PI): 4.2 ± 0.7 %ID/g
- %ID/g Lungs ([10]; 2 min PI): 4.8 ± 0.6 %ID/g
- %ID/g Lungs ([10]; 10 min PI): 3.0 ± 0.3 %ID/g
- %ID/g Lungs ([10]; 30 min PI): 1.8 ± 0.2 %ID/g
- %ID/g Lungs ([10]; 60 min PI): 0.9 ± 0.2 %ID/g
- %ID/g Muscle ([10]; 2 min PI): 1.5 ± 0.5 %ID/g
- %ID/g Muscle ([10]; 10 min PI): 1.0 ± 0.2 %ID/g
- %ID/g Muscle ([10]; 30 min PI): 0.8 ± 0.1 %ID/g
- %ID/g Muscle ([10]; 60 min PI): 3.5 ± 5.5 %ID/g
- %ID/g Pancreas ([10]; 2 min PI): 7.3 ± 2.4 %ID/g
- %ID/g Pancreas ([10]; 10 min PI): 4.0 ± 2.0 %ID/g
- %ID/g Pancreas ([10]; 30 min PI): 2.2 ± 0.5 %ID/g
- %ID/g Pancreas ([10]; 60 min PI): 1.2 ± 0.3 %ID/g
- %ID/g Spleen ([10]; 2 min PI): 16.6 ± 6.7 %ID/g
- %ID/g Spleen ([10]; 10 min PI): 4.9 ± 0.6 %ID/g
- %ID/g Spleen ([10]; 30 min PI): 2.4 ± 0.4 %ID/g
- %ID/g Spleen ([10]; 60 min PI): 1.3 ± 0.3 %ID/g
- % Block ± SD of tracer binding ([2]; tracer 7 nmol/L [18F]T808): 89 ± 0.0%
